Measured values taken from ChEMBL document CHEMBL3351939, “Diterpenoids with Immunosuppressive Activities from Cinnamomum cassia” (J Nat Prod, 2014).
Activity calls are given as the source filed them. The calls are words filed in the database; no cut-off is given here.

What was measured:
[1] = test system: B; experiment: Immunosuppressive activity in mouse B cells assessed as inhibition of LPS-induced cell proliferation at 0.05 to 0.8 mM; assay type: functional, cell-based
Outline: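 Murine splenocytes with LPS-induced B-cell proliferation; the read-out is percent inhibition of proliferation.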

[2] = test system: T-cell; experiment: Immunosuppressive activity in mouse T cells assessed as inhibition of ConA-induced cell proliferation at 0.05 to 0.8 mM; assay type: functional, cell-based
Outline: (§1)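 Murine splenocytes with ConA-induced T-cell proliferation; the read-out is percent inhibition of proliferation. Cyclosporine A serves as the reference. Results are given as mean ± SD, n = 3.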

[3] = Toxicity against mouse lymphocytes assessed as cell viability at 50 uM; assay type: cell-based, Lymphocyte; conditions: read-out: Activity
[4] = Immunosuppressive activity in mouse T cells assessed as inhibition of ConA-induced cell proliferation at 50 uM; assay type: functional; outline: as §1
[5] = Immunosuppressive activity in mouse T cells assessed as inhibition of ConA-induced cell proliferation at 100 uM; assay type: functional; outline: as §1

Structure (SMILES) | inhibition [1] | inhibition [2] | viability at 50 µM [3] | inhibition at 50 µM [4] | inhibition at 100 µM [5]
CC1=C([C@H](C)CO)C[C@@]2(O)[C@@]3(C)CC(=O)O[C@@H]4[C@@H](C)CC[C@@]3(O)[C@@]4(O)[C@@]12O | Dose-dependent effect | Dose-dependent effect | 97.8% | 58.8% | 
C/C=C/C[C@@H](C)[C@@H](O)[C@H]1C(=O)N[C@@H](CC)C(=O)N(C)CC(=O)N(C)[C@@H](CC(C)C)C(=O)N[C@@H](C(C)C)C(=O)N(C)[C@@H](CC(C)C)C(=O)N[C@@H](C)C(=O)N[C@H](C)C(=O)N(C)[C@@H](CC(C)C)C(=O)N(C)[C@@H](CC(C)C)C(=O)N(C)[C@@H](C(C)C)C(=O)N1C [CYCLOSPORINE] |  |  |  |  | 101%
CC1=C(C(C)C)C[C@@]2(O)[C@@]3(CO[C@@H]4O[C@H](CO)[C@@H](O)[C@H](O)[C@H]4O)CC(=O)O[C@H]([C@]4(O)[C@H](C)CC[C@@]43O)[C@@]12O | inactive | inactive |  |  | 
CC1=C([C@H](C)CO)C[C@@]2(O)[C@@]3(C)CC(=O)O[C@H]([C@]4(O)[C@H](C)CC[C@@]43O)[C@@]12O | Dose-dependent effect | Dose-dependent effect | 105% | 86.1% | 94.5%
